Test results reported in ChEMBL document CHEMBL1773035, “SHAFTS: a hybrid approach for 3D molecular similarity calculation. 2. Prospective case study in the discovery of diverse p90 ribosomal S6 protein kinase 2 inhibitors to suppress cell migration” (J Med Chem, 2011).

Legend:
[1] = system: MDA-MB-231; assay: Antiproliferative activity against human MDA-MB-231 cells over expressing RSK2 at 10 uM after 48 hrs by MTT assay; assay type: functional; details: MDA-MB-231, 48 h
[2] = target: Mast/stem cell growth factor receptor Kit (Homo sapiens) (UniProt P10721); assay: Inhibition of c-Kit at 10 uM by ELISA based method
Mast/stem cell growth factor receptor Kit (Homo sapiens), sequence (P10721 whole entry): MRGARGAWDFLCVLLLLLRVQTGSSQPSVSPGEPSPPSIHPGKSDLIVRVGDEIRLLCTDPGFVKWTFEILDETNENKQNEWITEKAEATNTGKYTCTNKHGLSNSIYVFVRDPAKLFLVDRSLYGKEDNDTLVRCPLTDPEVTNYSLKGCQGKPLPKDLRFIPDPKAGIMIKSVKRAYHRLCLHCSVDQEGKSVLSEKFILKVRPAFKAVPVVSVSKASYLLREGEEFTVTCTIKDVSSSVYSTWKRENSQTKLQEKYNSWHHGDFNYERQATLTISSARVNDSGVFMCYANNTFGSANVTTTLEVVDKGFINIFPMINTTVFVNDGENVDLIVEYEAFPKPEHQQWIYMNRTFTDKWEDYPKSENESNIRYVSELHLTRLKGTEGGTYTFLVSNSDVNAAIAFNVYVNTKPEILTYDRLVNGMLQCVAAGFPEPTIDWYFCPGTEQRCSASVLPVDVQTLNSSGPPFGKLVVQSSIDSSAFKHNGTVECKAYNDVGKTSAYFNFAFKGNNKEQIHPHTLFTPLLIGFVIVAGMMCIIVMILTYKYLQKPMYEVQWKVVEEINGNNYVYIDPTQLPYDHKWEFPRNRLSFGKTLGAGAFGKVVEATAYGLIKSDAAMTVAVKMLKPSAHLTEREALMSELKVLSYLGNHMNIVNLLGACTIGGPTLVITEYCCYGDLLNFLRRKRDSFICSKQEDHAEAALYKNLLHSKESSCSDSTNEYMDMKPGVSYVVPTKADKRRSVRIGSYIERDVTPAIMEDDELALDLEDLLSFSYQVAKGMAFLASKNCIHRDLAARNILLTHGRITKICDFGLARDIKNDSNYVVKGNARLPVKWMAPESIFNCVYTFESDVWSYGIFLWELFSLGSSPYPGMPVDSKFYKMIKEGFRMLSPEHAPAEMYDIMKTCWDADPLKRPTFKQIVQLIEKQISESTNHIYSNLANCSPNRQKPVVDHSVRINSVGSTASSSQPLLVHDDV
How it was run: (§1)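 Tyrosine kinase profiling by ELISA-based method, ATP at Km for each enzyme; percent inhibition at 10 μM, mean of at least two independent tests.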

[3] = target: Ribosomal protein S6 kinase beta-1 (Homo sapiens) (UniProt P23443); assay: Inhibition of p70S6K at 1 uM
Ribosomal protein S6 kinase beta-1 (Homo sapiens), sequence (P23443 whole entry, looked up): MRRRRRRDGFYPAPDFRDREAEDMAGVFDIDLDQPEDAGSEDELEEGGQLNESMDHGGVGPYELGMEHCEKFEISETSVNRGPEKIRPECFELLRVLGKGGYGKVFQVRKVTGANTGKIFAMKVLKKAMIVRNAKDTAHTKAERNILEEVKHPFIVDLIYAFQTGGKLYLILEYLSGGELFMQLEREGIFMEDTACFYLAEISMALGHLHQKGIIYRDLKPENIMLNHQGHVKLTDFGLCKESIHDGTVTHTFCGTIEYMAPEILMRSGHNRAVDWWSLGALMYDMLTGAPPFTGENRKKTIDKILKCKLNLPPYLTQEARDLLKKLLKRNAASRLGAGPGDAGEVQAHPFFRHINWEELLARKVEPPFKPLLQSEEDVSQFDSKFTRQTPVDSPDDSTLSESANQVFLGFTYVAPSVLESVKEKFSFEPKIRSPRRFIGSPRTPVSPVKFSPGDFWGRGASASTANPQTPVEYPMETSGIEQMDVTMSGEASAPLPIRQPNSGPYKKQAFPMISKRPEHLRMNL

[4] = target: Protein kinase C alpha type (Homo sapiens) (UniProt P17252); assay: Inhibition of PKCalpha at 1 uM
[5] = target: Vascular endothelial growth factor receptor 2 (Homo sapiens) (UniProt P35968); assay: Inhibition of KDR at 10 uM by ELISA based method; how it was run: as §1
[6] = target: Tyrosine-protein kinase ABL1 (Homo sapiens) (UniProt P00519); assay: Inhibition of ABL at 10 uM by ELISA based method; how it was run: as §1
[7] = target: Platelet-derived growth factor receptor alpha (Homo sapiens) (UniProt P16234); assay: Inhibition of PDGFRalpha at 10 uM by ELISA based method; how it was run: as §1
[8] = target: T1, Ribosomal protein S6 kinase alpha-3 (Homo sapiens, UniProt P51812); details: 1 uM
T1 sequence (P51812 whole entry): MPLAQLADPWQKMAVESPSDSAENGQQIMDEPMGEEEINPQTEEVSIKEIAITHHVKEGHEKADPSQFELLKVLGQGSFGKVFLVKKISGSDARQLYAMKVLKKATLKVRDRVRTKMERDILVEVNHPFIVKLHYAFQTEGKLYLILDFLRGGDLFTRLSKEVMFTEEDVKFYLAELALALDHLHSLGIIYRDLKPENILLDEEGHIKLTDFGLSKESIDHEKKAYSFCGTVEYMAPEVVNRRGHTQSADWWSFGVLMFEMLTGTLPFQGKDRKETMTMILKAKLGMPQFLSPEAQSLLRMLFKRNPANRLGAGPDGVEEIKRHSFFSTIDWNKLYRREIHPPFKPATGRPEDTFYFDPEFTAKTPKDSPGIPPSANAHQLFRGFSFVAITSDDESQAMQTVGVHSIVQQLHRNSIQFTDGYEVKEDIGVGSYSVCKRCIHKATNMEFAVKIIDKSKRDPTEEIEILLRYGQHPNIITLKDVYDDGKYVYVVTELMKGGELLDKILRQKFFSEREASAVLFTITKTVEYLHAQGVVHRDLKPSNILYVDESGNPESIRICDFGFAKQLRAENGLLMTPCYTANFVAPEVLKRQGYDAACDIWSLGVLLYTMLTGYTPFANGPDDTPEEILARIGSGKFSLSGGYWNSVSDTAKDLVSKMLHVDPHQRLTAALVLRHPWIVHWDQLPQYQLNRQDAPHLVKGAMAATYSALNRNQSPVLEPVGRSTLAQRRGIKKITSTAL

[9] = target: Proto-oncogene tyrosine-protein kinase receptor Ret (Homo sapiens) (UniProt P07949); assay: Inhibition of RET at 10 uM by ELISA based method; how it was run: as §1
[10] = target: 3-phosphoinositide-dependent protein kinase 1 (Homo sapiens) (UniProt O15530); assay: Inhibition of PDK1 at 1 uM
[11] = system: MCF7; assay: Antiproliferative activity against human MCF7 cells over expressing RSK2 at 10 uM after 48 hrs by MTT assay; assay type: functional; details: MCF7, 48 h
[12] = target: Mitogen-activated protein kinase 1 (Homo sapiens) (UniProt P28482); assay: Inhibition of ERK2 at 1 uM
[13] = target: Fibroblast growth factor receptor 1 (Homo sapiens) (UniProt P11362); assay: Inhibition of FGFR1 at 10 uM by ELISA based method; how it was run: as §1
Fibroblast growth factor receptor 1 (Homo sapiens), sequence (P11362 22-822 limits assumed): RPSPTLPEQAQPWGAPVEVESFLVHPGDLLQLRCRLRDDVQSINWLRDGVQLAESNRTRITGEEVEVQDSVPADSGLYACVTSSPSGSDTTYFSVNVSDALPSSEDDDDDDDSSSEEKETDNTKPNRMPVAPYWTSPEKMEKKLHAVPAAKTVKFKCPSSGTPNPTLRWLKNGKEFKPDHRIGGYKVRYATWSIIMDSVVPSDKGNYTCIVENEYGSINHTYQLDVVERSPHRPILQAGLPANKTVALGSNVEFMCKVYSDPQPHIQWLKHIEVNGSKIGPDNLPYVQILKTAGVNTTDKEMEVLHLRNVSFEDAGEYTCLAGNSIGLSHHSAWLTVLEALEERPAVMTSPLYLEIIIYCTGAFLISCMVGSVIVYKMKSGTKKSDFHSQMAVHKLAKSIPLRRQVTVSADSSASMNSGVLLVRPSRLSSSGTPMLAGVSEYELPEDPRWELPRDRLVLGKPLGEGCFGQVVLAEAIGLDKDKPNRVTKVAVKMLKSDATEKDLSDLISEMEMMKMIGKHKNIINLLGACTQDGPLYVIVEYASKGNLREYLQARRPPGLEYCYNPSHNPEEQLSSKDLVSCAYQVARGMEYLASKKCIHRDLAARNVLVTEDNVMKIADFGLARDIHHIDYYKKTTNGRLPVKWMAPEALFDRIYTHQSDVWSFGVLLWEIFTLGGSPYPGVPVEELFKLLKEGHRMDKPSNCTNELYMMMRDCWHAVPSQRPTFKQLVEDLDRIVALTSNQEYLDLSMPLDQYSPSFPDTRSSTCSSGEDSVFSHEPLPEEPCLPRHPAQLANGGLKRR

[14] = target: Ephrin type-A receptor 2 (Homo sapiens) (UniProt P29317); assay: Inhibition of EPHA2 at 10 uM by ELISA based method; how it was run: as §1
[15] = target: Proto-oncogene tyrosine-protein kinase Src (Homo sapiens) (UniProt P12931); assay: Inhibition of c-Src at 10 uM by ELISA based method; how it was run: as §1
[16] = system: HCT-116; assay: Antiproliferative activity against human HCT116 cells over expressing RSK2 at 10 uM after 48 hrs by MTT assay; assay type: functional; details: HCT-116, 48 h
[17] = target: Ribosomal protein S6 kinase alpha-5 (Homo sapiens) (UniProt O75582); details: 1 uM
Ribosomal protein S6 kinase alpha-5 (Homo sapiens), sequence (O75582 whole entry, looked up): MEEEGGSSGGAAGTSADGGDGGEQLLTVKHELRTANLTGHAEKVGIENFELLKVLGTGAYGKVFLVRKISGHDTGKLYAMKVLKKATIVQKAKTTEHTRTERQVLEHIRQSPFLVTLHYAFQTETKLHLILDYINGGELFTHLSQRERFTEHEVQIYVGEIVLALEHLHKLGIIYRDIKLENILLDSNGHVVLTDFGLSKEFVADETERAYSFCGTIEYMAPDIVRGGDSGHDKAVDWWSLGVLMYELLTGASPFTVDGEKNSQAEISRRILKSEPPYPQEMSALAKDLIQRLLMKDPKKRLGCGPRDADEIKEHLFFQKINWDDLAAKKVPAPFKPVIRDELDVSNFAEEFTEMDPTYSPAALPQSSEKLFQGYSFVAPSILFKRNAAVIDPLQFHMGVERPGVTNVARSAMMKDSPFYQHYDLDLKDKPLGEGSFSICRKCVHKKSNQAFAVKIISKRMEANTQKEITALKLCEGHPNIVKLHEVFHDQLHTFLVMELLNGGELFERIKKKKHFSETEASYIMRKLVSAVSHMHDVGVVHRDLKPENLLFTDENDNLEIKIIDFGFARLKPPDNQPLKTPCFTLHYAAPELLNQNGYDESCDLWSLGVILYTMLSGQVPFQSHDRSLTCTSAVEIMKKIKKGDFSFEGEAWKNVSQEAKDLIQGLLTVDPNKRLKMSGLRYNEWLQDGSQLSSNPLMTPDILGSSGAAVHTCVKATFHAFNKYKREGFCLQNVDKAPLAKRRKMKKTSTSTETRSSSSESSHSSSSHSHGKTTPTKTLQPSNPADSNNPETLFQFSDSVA

[18] = system: HCT-116; assay: Antiproliferative activity against human HCT116 cells over expressing RSK2 after 48 hrs by MTT assay; assay type: functional, cell-based; details: HCT-116, 48 h
How it was run: (§2)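 Formazan dissolved in DMSO, absorbance read at 570 nm. Inhibition = (1 − A570 compound/A570 control)×100. Screening concentration 100 μM (control 10 μM). IC50 from curves, ≥3 independent tests, attempted when inhibition at 100 μM exceeded 40%.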

[19] = target: Epidermal growth factor receptor (Homo sapiens) (UniProt P00533); assay: Inhibition of EGFR at 10 uM by ELISA based method; how it was run: as §1
[20] = target: Vascular endothelial growth factor receptor 1 (Homo sapiens) (UniProt P17948); assay: Inhibition of Flt1 at 10 uM by ELISA based method; how it was run: as §1
[21] = target: T1, Ribosomal protein S6 kinase alpha-3; assay: Inhibition of RSK2 after 60 mins
How it was run: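 Recombinant RSK2 (20 ng) preincubated 20 min at room temperature with compound in HEPES pH 7.4 buffer (MgCl2, EGTA, Tween 20, BGG) with 25 μM S6 peptide; started with ATP (10 μM final), 60 min at room temperature. ADP Quest fluorescence read at ex 530/em 590 nm. IC50 from curves of ≥3 independent tests, measured when inhibition at 10 μM exceeded 30%.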

[22] = system: MCF7; assay: Antiproliferative activity against human MCF7 cells over expressing RSK2 after 48 hrs by MTT assay; assay type: functional, cell-based; details: MCF7, 48 h; how it was run: as §2
[23] = target: Platelet-derived growth factor receptor beta (Homo sapiens) (UniProt P09619); assay: Inhibition of PDGFRbeta at 10 uM by ELISA based method; how it was run: as §1
Platelet-derived growth factor receptor beta (Homo sapiens), sequence (P09619 whole entry): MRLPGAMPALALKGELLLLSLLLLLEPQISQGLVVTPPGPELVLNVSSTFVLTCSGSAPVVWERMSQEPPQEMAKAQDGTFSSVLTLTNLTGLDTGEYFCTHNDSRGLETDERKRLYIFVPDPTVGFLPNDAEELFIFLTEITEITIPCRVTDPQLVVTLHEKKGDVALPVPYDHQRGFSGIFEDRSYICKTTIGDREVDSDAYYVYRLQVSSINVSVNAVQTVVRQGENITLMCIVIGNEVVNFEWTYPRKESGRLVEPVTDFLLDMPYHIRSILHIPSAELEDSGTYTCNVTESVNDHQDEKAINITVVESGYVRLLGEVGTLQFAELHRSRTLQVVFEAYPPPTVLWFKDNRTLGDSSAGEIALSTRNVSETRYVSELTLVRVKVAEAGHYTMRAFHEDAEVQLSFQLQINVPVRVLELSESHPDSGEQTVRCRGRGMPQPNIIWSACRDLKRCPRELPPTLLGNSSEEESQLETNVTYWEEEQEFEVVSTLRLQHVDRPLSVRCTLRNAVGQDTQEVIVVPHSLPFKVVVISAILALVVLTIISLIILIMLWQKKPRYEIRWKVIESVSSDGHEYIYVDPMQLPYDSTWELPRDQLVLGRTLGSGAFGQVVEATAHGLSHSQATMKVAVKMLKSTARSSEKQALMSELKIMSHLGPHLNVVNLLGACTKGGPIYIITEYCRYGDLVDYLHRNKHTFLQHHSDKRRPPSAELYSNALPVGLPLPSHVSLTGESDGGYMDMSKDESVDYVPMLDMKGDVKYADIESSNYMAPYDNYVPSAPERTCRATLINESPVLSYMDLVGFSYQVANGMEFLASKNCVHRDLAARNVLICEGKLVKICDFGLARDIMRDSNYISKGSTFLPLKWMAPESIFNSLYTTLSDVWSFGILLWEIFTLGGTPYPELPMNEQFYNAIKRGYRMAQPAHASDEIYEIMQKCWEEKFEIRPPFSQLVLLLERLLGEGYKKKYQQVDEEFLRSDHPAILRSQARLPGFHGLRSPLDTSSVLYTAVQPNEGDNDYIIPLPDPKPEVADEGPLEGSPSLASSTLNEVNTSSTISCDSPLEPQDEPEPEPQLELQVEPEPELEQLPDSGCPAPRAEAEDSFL

[24] = target: Mitogen-activated protein kinase 8 (Homo sapiens) (UniProt P45983); assay: Inhibition of JNK1 at 1 uM
[25] = target: Mitogen-activated protein kinase 14 (Homo sapiens) (UniProt Q16539); assay: Inhibition of p38alpha at 1 uM
[26] = system: MDA-MB-231; assay: Antiproliferative activity against human MDA-MB-231 cells over expressing RSK2 after 48 hrs by MTT assay; assay type: functional, cell-based; details: MDA-MB-231, 48 h; how it was run: as §2

## Cn1cc(C2=C(c3cn(CCCSC(=N)N)c4ccccc34)C(=O)NC2=O)c2ccccc21 [BISINDOLYLMALEIMIDE IX]
[1]
  inhibition at 10 µM: 97.1%
[2]
  inhibition: 58%
[3]
  inhibition: 94%
[4]
  inhibition: 97%
[5]
  inhibition: 74.4%
[6]
  inhibition: 37.9%
[7]
  inhibition: 32.6%
[8]
  inhibition: 98%
[9]
  inhibition: 71.8%
[10]
  inhibition: 16%
[11]
  inhibition at 10 µM: 95.3%
[12]
  inhibition: 3%
[13]
  inhibition: 61.2%
[14]
  inhibition: 70.7%
[15]
  inhibition: 37.4%
[16]
  inhibition at 10 µM: 95.2%
[17]
  inhibition: 98%
[18]
  IC50: 840 nM
[19]
  inhibition: 36.6%
[20]
  inhibition: 73.2%
[21]
  IC50: 10 nM
[22]
  IC50: 1960 nM
[23]
  inhibition: 32.4%
[24]
  inhibition: 5%
[25]
  inhibition: 16%
[26]
  IC50: 1770 nM
